Source: ChEMBL document CHEMBL3124835 (J Nat Prod, 2014)
Activity calls are given as the source filed them. No cut-off for these calls is given here.

Columns and labels:
[1] = biological target: Protein kinase C (PKC) (Homo sapiens) (UniProt O94806+P41743+P17252+P05129+Q05655+P05771+Q05513+Q02156+P24723+Q15139+Q04759); test: Activation of PKC in human Jurkat cells assessed as NF-kappaB reporter gene activation after 24 hrs by FACS analysis; assay type: cell-based
[2] = test system: Human immunodeficiency virus 1; test: Reactivation of latent HIV1 NL4-3-Luc expression in human naive CD4+ T cells treated 7 days post-infection measured after 48 hrs by luminescence plate reader analysis relative to SAHA-treated control; assay type: functional, T-cell; set-up: concentration or dose not given beside the values
In short: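 Primary naive CD4+ T cells from healthy HIV-negative donor PBMCs, purified by negative selection. Activated 3 days with anti-CD3/CD28 beads (1 bead:2 cells), anti-IL-4, anti-IL-12p70 and 10 ng/mL TGF-β, then kept 2 days in 30 U/mL IL-2 and infected with NL4-3-Luc. Seven days after infection, 10 000 cells/well exposed to compound for 48 h; BriteGlo luminescence read-out.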

[3] = test system: Human immunodeficiency virus 1; test: Reactivation of latent HIV1 NL4-3-Luc expression in human naive CD4+ T cells treated 7 days post-infection measured after 48 hrs by luminescence plate reader analysis; assay type: functional, organism-based, T-cell
[4] = test system: Human immunodeficiency virus 1; test: Reactivation of latent HIV1 NL4-3-Luc expression in human naive CD4+ T cells assessed as HIV-1 RNA expression treated 7 days post-infection by RT-qPCR analysis; assay type: functional, organism-based; conditions: T-cell
[5] = Human immunodeficiency virus 1, NL4-3, T-cell, read-out: EC50

## C[C@@H]1C[C@H]2O[C@@H]2/C=C\C=C\C(=O)Cc2c(Cl)c(O)cc(O)c2C(=O)O1 [RADICICOL]
[1]
  Activity: inactive
[2]
  Activity: 98%
[3]; [5]
  EC50: 9.1 µM
[4]
  Activity: Active

## C[C@H]1C[C@H](O)C(Cl)/C=C\C=C\C(=O)Cc2c(Cl)c(O)cc(O)c2C(=O)O1 (stereo not given in full) [POCHONIN C]
[2]
  Activity: 92%
[3]; [5]
  EC50: 6.3 µM

## C[C@@H]1CC(O)C2C=CC(CC(=O)Cc3c(Cl)c(O)cc(O)c3C(=O)O1)O2 (stereo not given in full)
[2]; T-cell
  Activity: inactive
[3]; t-cell
  EC50: Not Active

## O=C(NCCSSCCNC(=O)/C(Cc1ccc(O)c(Br)c1)=N/O)/C(Cc1ccc(O)c(Br)c1)=N/O [PSAMMAPLIN A]
[2]
  Activity: 100%
[3]; [5]
  EC50: 0.2 µM

## C[C@@H]1C[C@@H](O)/C=C\[C@H](O)CCC(=O)Cc2c(Cl)c(O)cc(O)c2C(=O)O1 [POCHONIN N]
[2]; T-cell
  Activity: inactive
[3]; t-cell
  EC50: Not Active

## C[C@@H]1C[C@@H](O)[C@@H](O)/C=C\C=C\C(=O)Cc2c(Cl)c(O)cc(O)c2C(=O)O1
[2]
  Activity: 25%
[3]; [5]
  EC50: 24.9 µM

## C[C@H]1C[C@H]2O[C@@H]2C[C@H](O)/C=C/C(=O)Cc2c(Cl)c(O)cc(O)c2C(=O)O1 [POCHONIN B]
[2]
  Activity: 98%
[3]; [5]
  EC50: 39.6 µM

## C[C@@H]1CC(O)/C=C/C(O)C(O)CC(=O)Cc2c(Cl)c(O)cc(O)c2C(=O)O1 (stereo not given in full)
[2]; T-cell
  Activity: inactive
[3]; t-cell
  EC50: Not Active

## CCC(=O)CCCCC[C@@H]1NC(=O)[C@H]2CCCCN2C(=O)[C@H]([C@@H](C)CC)NC(=O)[C@H](Cc2cn(OC)c3ccccc23)NC1=O [APICIDIN]
[2]
  Activity: 100%
[3]; [5]
  EC50: 0.3 µM
